Columns and labels:
[1] = tested on: Plasmodium falciparum; test: Antiplasmodial activity against chloroquine-resistant Plasmodium falciparum W2; type: functional, organism-based
[2] = tested on: HUVEC; test: Cytotoxicity against HUVEC cells; type: cell-based; conditions: Homo sapiens
[3] = Ratio of IC50 for human HUVEC cells to IC50 for Plasmodium falciparum W2; type: functional
Method in brief: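 Ratio of HUVEC (human umbilical vein endothelial cell) cytotoxicity IC50 to in vitro IC50 against the chloroquine-resistant P. falciparum W2 strain.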

SMILES	IC50 [1] [nM]	IC50 [2] [nM]	Ratio IC50 [3]
CCN(CC)CCNc1c2ccccc2[n+](C)c2c1[nH]c1ccccc12.[Cl-]	82	674	8.2
CN(C)CCCNc1c2ccccc2[n+](C)c2c1[nH]c1ccccc12.[Cl-]	30	155	5.2
CCN(CC)CCCNc1c2ccccc2[n+](C)c2c1[nH]c1ccccc12.[Cl-]	32	114	3.6
CC(C)NCCCNc1c2ccccc2[n+](C)c2c1[nH]c1ccccc12.[Cl-]	22	794	36.1
CCN(CC)CCCC(C)Nc1c2ccccc2[n+](C)c2c1[nH]c1ccccc12.[Cl-] (stereo not drawn)	127	35	0.3
CC(CN(C)C)Nc1c2ccccc2[n+](C)c2c1[nH]c1ccccc12.[Cl-] (stereo not drawn)	132	617	4.7
C[n+]1c2ccccc2c(NC2CCNCC2)c2[nH]c3ccccc3c21.[Cl-]	44	2040	46.4
CN(C)CC(C)(C)CNc1c2ccccc2[n+](C)c2c1[nH]c1ccccc12.[Cl-]	184	82	0.5
C[n+]1c2ccccc2c(NCCCN2CCCCC2)c2[nH]c3ccccc3c21.[Cl-]	36	1160	32.3
CN(C)CCNc1c2ccccc2[n+](C)c2c1[nH]c1ccccc12.[Cl-]	50	161	3.2
C[n+]1c2ccccc2cc2[n-]c3ccccc3c21.Cl [CRYPTOLEPINE HYDROCHLORIDE]	755	1180	1.6
